Published values collected from several papers.
Compare with care: the assays were run in different laboratories.
Read-out: cell growth or viability

| SMILES | cell line | test | conditions | IC50 |
| --- | --- | --- | --- | --- |
| CCn1c2ccccc2c2cc(C3CC(c4cc5c(ccc6ccccc65)oc4=O)=NN3C(N)=O)ccc21 (stereo not drawn) | NRK-52E | MTT | 24 h | 59.1 µM |
| Cc1cc(Nc2ncc(Cl)c(Nc3ccccc3S(=O)(=O)C(C)C)n2)c(OC(C)C)cc1C1CCNCC1 | Rh18 | – | 72 h | 2.34 µM |
| CC1=C(O)C(=O)C=C2C1=CC=C1[C@@]2(C)CC[C@@]2(C)[C@@H]3C[C@](C)(C(=O)OCCCO)CC[C@]3(C)CC[C@]12C | Bel-7402 | MTT | 48 h | 0.58 µM |
| O=C(O)/C=C/c1cccc(C(c2c[nH]c3ccccc23)c2c[nH]c3ccccc23)c1 | KG-1 | – | 48 h | > 20 µM |
| CCn1c2ccccc2c2cc(C3CC(c4cc5ccccc5oc4=O)=NN3c3cccc(Cl)c3)ccc21 (stereo not drawn) | NRK-52E | MTT | 24 h | 41 µM |
| COc1cc(Nc2nccc(-c3cnn4nc(OC)ccc34)n2)cc(C(F)(F)F)c1 | KG-1 | ATP luminescence | – | 0.86 µM |
| Cn1cc(C(c2ccc(/C=C/C(=O)O)s2)c2cn(C)c3ccccc23)c2ccccc21 | KG-1 | – | 48 h | > 20 µM |
| CCn1c2ccccc2c2cc(C3CC(c4cc5cccc(OC)c5oc4=O)=NN3c3ccc(C)cc3)ccc21 (stereo not drawn) | NRK-52E | MTT | 24 h | 52 µM |
| Cc1cccc2c(C(c3ccc(/C=C/C(=O)O)s3)c3c[nH]c4c(C)cccc34)c[nH]c12 | KG-1 | – | 48 h | > 5 µM |
| CCn1c2ccccc2c2cc(C3CC(c4cc5c(ccc6ccccc65)oc4=O)=NN3C(C)=O)ccc21 (stereo not drawn) | NRK-52E | MTT | 24 h | 81.3 µM |
| CC(C)[C@H](N)C(=O)N1CCC[C@H]1B(O)O | KG-1 | ATP luminescence | 48 h | 0.12 µM |
| CC1=C(O)C(=O)C=C2C1=CC=C1[C@@]2(C)CC[C@@]2(C)[C@@H]3C[C@](C)(C(=O)OCCCCCCCCO)CC[C@]3(C)CC[C@]12C | Bel-7402 | MTT | 48 h | 1.16 µM |
| Oc1ccc(C(c2c[nH]c3ccccc23)c2c[nH]c3ccccc23)cc1 | KG-1 | – | 48 h | > 20 µM |
| CC1=C(O)C(=O)C=C2C1=CC=C1[C@@]2(C)CC[C@@]2(C)[C@@H]3C[C@](C)(C(=O)OCCCOc4ccccc4)CC[C@]3(C)CC[C@]12C | Bel-7402 | MTT | 48 h | 1.33 µM |
| O=C(O)c1ccc(C(c2c[nH]c3ccccc23)c2c[nH]c3ccccc23)cc1 | KG-1 | – | 48 h | > 20 µM |
| CCn1c2ccccc2c2cc(C3CC(c4cc5ccccc5oc4=O)=NN3c3ccc(C)cc3)ccc21 (stereo not drawn) | NRK-52E | MTT | 24 h | 83.2 µM |
| CC(=O)OCCOC(=O)[C@]1(C)CC[C@]2(C)CC[C@]3(C)C4=CC=C5C(=CC(=O)C(O)=C5C)[C@]4(C)CC[C@@]3(C)[C@@H]2C1 | Bel-7402 | MTT | 48 h | 0.59 µM |
| COc1cc(N2CCC(N3CCN(C)CC3)CC2)ccc1Nc1ncc(Cl)c(Nc2ccccc2S(=O)(=O)C(C)C)n1 | Rh18 | – | 72 h | 0.27 µM |
| CC1=C(O)C(=O)C=C2C1=CC=C1[C@@]2(C)CC[C@@]2(C)[C@@H]3C[C@](C)(C(=O)OCCCn4ccc5ccccc54)CC[C@]3(C)CC[C@]12C | Bel-7402 | MTT | 48 h | 5.42 µM |
| Cn1cc(C(c2ccc(C(=O)O)cc2)c2cn(C)c3ccccc23)c2ccccc21 | KG-1 | – | 48 h | > 20 µM |
| CC(C)C[C@H](NC(=O)[C@H](Cc1ccccc1)NC(=O)c1cnccn1)B(O)O | KG-1 | ATP luminescence | – | 0.0048 µM |
| Cc1[nH]c(/C=C2\C(=O)Nc3ccc(S(=O)(=O)N(C)c4cccc(Cl)c4)cc32)c(C)c1C(=O)N1CCN(C)CC1 | Rh18 | – | 72 h | 4.07 µM |
| CCn1c2ccccc2c2cc(/C=C/C(=O)c3cc4cccc(OC)c4oc3=O)ccc21 | NRK-52E | MTT | 24 h | 115 µM |
| CC1=C(O)C(=O)C=C2C1=CC=C1[C@@]2(C)CC[C@@]2(C)[C@@H]3C[C@](C)(C(=O)OCCCCO)CC[C@]3(C)CC[C@]12C | Bel-7402 | MTT | 48 h | 0.63 µM |
| CC(=O)O[C@H]1C(=O)[C@@]2(C)[C@H]([C@H](OC(=O)c3ccccc3)[C@]3(O)C[C@H](OC(=O)[C@H](O)[C@@H](NC(=O)c4ccccc4)c4ccccc4)C(C)=C1C3(C)C)[C@]1(OC(C)=O)CO[C@@H]1C[C@@H]2O | CT26 | – | – | 2 µg/mL |
| CCn1c2ccccc2c2cc(C3CC(c4cc5c(ccc6ccccc65)oc4=O)=NN3c3ccccc3)ccc21 (stereo not drawn) | NRK-52E | MTT | 24 h | 122 µM |
| N[C@@H](CC(=O)N1CCN(C(c2ccc(F)cc2)c2ccc(F)cc2)CC1)C(=O)N1Cc2ccccc2C1 | KG-1 | ATP luminescence | 48 h | 9.31 µM |
| CCn1c2ccccc2c2cc(C3CC(c4cc5cccc(OC)c5oc4=O)=NN3c3ccccc3)ccc21 (stereo not drawn) | NRK-52E | MTT | 24 h | 70.4 µM |
| CC(C)n1cc(C(c2ccc(/C=C/C(=O)O)s2)c2cn(C(C)C)c3ccccc23)c2ccccc21 | KG-1 | – | 48 h | > 5 µM |
| COCCCOC(=O)[C@]1(C)CC[C@]2(C)CC[C@]3(C)C4=CC=C5C(=CC(=O)C(O)=C5C)[C@]4(C)CC[C@@]3(C)[C@@H]2C1 | Bel-7402 | MTT | 48 h | 0.81 µM |
